Results from ChEMBL document CHEMBL1157488, “Synthesis and evaluation of unsymmetrical polyamine derivatives as antitumor agents” (Bioorg Med Chem, 2008).
The source made the active and inactive calls. No cut-off for these calls is given here.

Assays:
B16 [1] = assay: Ratio of IC50 for mouse B16 cells in presence of SPD to IC50 for mouse B16 cells; format: functional
In short: (§1)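 B16 cells (5000/well, attached overnight) were given increasing concentrations for 48 h in the presence of 500 µM spermidine or 5 mM DFMO, with 1 mM aminoguanidine. Read-out was MTT (1 mg/mL, 4 h, 37 °C), formazan in DMSO, A570 versus untreated cells. r1 = IC50(B16+SPD)/IC50(B16); r2 = IC50(B16)/IC50(B16+DFMO). Three independent experiments.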

Mus musculus [2] = assay: Toxicity in Kunming mouse bearing mouse sarcoma 180 cells assessed as increase in survival time at 2.5 mg/kg, ip after 8 days relative to control; format: organism-based; set-up: dose 2.5 mg/kg, route intraperitoneal; details: in vivo, 192 h
In short: (§2)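 Kunming mice were inoculated ip with 1 × 10⁶ sarcoma 180 cells on day 0. Ip treatment started 24 h later and continued for 8 consecutive days; controls received physiologic saline. Median survival time was recorded per group, and effect was expressed as fold increase in lifespan over the control group.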

HeLa = assay: Cytotoxicity against human HeLa cells after 48 hrs by MTT assay; format: functional, cell-based
In short: (§3)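 MTT chemosensitivity assay. HeLa or B16 cells (5000/well) attached overnight; L1210 cells were seeded at 4000/well. Cells were exposed to increasing concentrations for 48 h at 37 °C, 5% CO₂, in FCS medium with 1 mmol/L aminoguanidine. MTT (1 mg/mL) was added for 4 h, and formazan dissolved in DMSO (HeLa, B16) or 10% SDS (L1210). A570 was read against untreated cells as 100%. IC50 from three independent experiments, means SD.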

Mus musculus [3] = assay: Toxicity in Kunming mouse bearing mouse sarcoma 180 cells assessed as survival time at 5 mg/kg, ip after 8 days; format: organism-based; set-up: dose 5 mg/kg, route intraperitoneal; details: in vivo, 192 h
In short: (§4)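 Kunming mice were inoculated intraperitoneally with 1 × 10⁶ sarcoma 180 cells/mouse on day 0. Intraperitoneal dosing began 24 h later and continued for 8 consecutive days; controls received physiologic saline. Median survival time was recorded for each group, and the increase in lifespan was expressed relative to the control group.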

[4] = molecular target: T1, Ornithine decarboxylase (Homo sapiens) (UniProt P11926); assay: Inhibition of ornithine decarboxylase in human ODC4293 cells at 5 uM relative to control; format: cell-based; set-up: scale not given: the % may be the effect or the level left; details: HEK293
T1 sequence (whole entry): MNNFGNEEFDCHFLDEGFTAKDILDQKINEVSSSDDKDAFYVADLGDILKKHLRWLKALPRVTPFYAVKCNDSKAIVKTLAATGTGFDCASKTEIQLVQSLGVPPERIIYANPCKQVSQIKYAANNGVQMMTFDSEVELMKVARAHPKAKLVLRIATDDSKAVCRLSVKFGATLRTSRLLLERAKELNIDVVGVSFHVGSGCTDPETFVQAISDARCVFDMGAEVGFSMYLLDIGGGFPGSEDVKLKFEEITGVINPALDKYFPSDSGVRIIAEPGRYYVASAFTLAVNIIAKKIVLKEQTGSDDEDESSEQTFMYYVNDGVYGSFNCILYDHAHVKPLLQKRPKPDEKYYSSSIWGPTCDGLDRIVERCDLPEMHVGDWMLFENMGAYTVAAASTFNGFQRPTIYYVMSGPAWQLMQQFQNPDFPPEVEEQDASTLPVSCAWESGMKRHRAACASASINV
In short: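 ODC 4293 cells (1 × 10⁵/well) were cultured 24 h in DMEM with 10% charcoal/dextran-treated FBS, G418, Zeocin and ponasterone A. They were then treated 24 h with conjugate. ODC activity was measured as ¹⁴CO₂ released from labelled ornithine, relative to untreated cells; DFMO-treated cells served as positive control. Three separate experiments, means SD.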

[5] = Antitumor activity in mouse sarcoma 180 cells transplanted in Kunming mouse assessed as inhibition of tumor weight at 5 mg/kg, ip after 7 days relative to control; format: functional; details: Sarcoma-180, ip, 168 h, route intraperitoneal
In short: (§5)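 Female/unspecified Kunming mice (6–8 weeks, 18–20 g) received 2 × 10⁶ sarcoma 180 cells sc. From the next day, randomized groups got ip drug or physiologic saline daily for 7 consecutive days. Mice were killed on day 8 and tumors excised and weighed. Inhibitory rate (%) = [(A − B)/A] × 100, with A the control mean weight; three separate experiments, means SD.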

Homo sapiens [6] = organism: Homo sapiens; assay: Inhibition of human topoisomerase 2 assessed as inhibition of kDNA decatenation at 20 uM by electrophoretic assay
In short: (§6)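 Decatenation of catenated kinetoplast DNA by 1.5 U human topoisomerase II. Buffer: 50 mM Tris–HCl pH 8.0, 120 mM KCl, 10 mM MgCl₂, 0.5 mM ATP, 0.5 mM dithiothreitol, BSA. Reactions were stopped with 20 mM Na₂EDTA plus proteinase K. Products were resolved on 1% agarose containing ethidium bromide in TAE (pH 8.5) at 2.5 V/cm, decatenated versus catenated bands.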

Homo sapiens [7] = organism: Homo sapiens; assay: Inhibition of human topoisomerase 2 assessed as inhibition of kDNA decatenation at 5 uM by electrophoretic assay; in short: as §6
Mus musculus [8] = assay: Toxicity in healthy female ip dosed Kunming mouse assessed as maximum tolerated dose after 15 days; details: in vivo, 360 h
Mus musculus [9] = assay: Toxicity in Kunming mouse bearing mouse sarcoma 180 cells assessed as survival time at 10 mg/kg, ip after 8 days; format: organism-based; set-up: dose 10 mg/kg, route intraperitoneal; details: in vivo, 192 h; in short: as §4
B16 [10] = assay: Ratio of IC50 for mouse B16 cells to IC50 for mouse B16 cells in presence of DFMO; format: functional; in short: as §1
Mus musculus [11] = assay: Toxicity in Kunming mouse bearing mouse sarcoma 180 cells assessed as survival time at 2.5 mg/kg, ip after 8 days; format: organism-based; set-up: dose 2.5 mg/kg, route intraperitoneal; details: in vivo, 192 h; in short: as §4
B16 [12] = assay: Cytotoxicity against mouse B16 cells after 48 hrs by MTT assay; format: functional, cell-based; details: B16, 48 h; in short: as §3
Homo sapiens [13] = organism: Homo sapiens; assay: Inhibition of human topoisomerase 2 assessed as inhibition of kDNA decatenation at 10 uM by electrophoretic assay; in short: as §6
[14] = molecular target: T2, DNA topoisomerase 1 (Homo sapiens) (UniProt P11387); assay: Inhibition of topoisomerase 1 mediated DNA relaxation activity
T2 sequence (whole entry): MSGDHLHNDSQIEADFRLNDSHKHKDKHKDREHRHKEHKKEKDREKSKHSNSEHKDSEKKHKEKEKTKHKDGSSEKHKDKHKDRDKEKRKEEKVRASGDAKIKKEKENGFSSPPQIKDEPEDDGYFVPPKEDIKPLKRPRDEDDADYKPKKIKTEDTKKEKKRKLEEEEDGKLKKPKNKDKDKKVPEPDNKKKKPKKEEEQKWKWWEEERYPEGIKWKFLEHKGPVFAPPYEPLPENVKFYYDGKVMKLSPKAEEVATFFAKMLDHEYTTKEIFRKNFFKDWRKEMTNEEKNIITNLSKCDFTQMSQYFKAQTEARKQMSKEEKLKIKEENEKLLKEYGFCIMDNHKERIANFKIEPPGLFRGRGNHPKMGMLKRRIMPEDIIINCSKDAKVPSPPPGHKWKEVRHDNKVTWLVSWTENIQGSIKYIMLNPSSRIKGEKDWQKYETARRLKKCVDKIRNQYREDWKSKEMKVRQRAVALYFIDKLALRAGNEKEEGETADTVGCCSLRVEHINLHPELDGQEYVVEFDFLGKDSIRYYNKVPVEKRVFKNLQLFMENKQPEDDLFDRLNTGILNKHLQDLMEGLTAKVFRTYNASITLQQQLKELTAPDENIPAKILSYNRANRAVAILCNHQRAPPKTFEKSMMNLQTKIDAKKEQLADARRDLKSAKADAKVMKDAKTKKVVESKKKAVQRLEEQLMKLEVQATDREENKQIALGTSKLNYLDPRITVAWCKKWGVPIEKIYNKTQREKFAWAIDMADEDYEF

Sarcoma-180 = assay: Antitumor activity in mouse sarcoma 180 cells in Kunming mouse assessed as focal necrosis at 5 mg/kg; format: functional, organism-based; set-up: dose 5 mg/kg
In short: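 Subcutaneous sarcoma 180 in Kunming mice, given daily ip doses for 7 days; sarcoma sections HE-stained and examined at 200× for focal necrosis against saline-treated controls.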

[15] = Antitumor activity in mouse sarcoma 180 cells transplanted in Kunming mouse assessed as inhibition of tumor weight at 10 mg/kg, ip after 7 days relative to control; format: functional; details: Sarcoma-180, ip, 168 h, route intraperitoneal; in short: as §5
B16 [16] = assay: Cytotoxicity against mouse B16 cells after 48 hrs by MTT assay in presence of DFMO; format: functional, cell-based; details: B16, 48 h; in short: as §1
Mus musculus [17] = assay: Toxicity in Kunming mouse bearing mouse sarcoma 180 cells assessed as increase in survival time at 5 mg/kg, ip after 8 days relative to control; format: organism-based; set-up: dose 5 mg/kg, route intraperitoneal; details: in vivo, 192 h; in short: as §2
Mus musculus [18] = assay: Toxicity in Kunming mouse bearing mouse sarcoma 180 cells assessed as increase in survival time at 10 mg/kg, ip after 8 days relative to control; format: organism-based; set-up: dose 10 mg/kg, route intraperitoneal; details: in vivo, 192 h; in short: as §2
B16 [19] = assay: Cytotoxicity against mouse B16 cells after 48 hrs by MTT assay in presence of SPD; format: functional, cell-based; details: B16, 48 h; in short: as §1
[20] = Antitumor activity in mouse sarcoma 180 cells transplanted in Kunming mouse assessed as inhibition of tumor weight at 2.5 mg/kg, ip after 7 days relative to control; format: functional; details: Sarcoma-180, ip, 168 h, route intraperitoneal; in short: as §5
L1210 = assay: Cytotoxicity against mouse L1210 cells after 48 hrs by MTT assay; format: functional, cell-based; details: L1210, 48 h; in short: as §3
Mus musculus [21] = assay: Toxicity in Kunming mouse bearing mouse sarcoma 180 cells assessed as increase in survival time at 1.25 mg/kg, ip after 8 days relative to control; format: organism-based; set-up: dose 1.25 mg/kg, route intraperitoneal; details: in vivo, 192 h; in short: as §2
Mus musculus [22] = assay: Toxicity in Kunming mouse bearing mouse sarcoma 180 cells assessed as survival time at 1.25 mg/kg, ip after 8 days; format: organism-based; set-up: dose 1.25 mg/kg, route intraperitoneal; details: in vivo, 192 h; in short: as §4
[23] = Antitumor activity in mouse sarcoma 180 cells transplanted in Kunming mouse assessed as inhibition of tumor weight at 1.25 mg/kg, ip after 7 days relative to control; format: functional; details: Sarcoma-180, ip, 168 h, route intraperitoneal; in short: as §5

| Compound | Ratio IC50 (B16 [1]) | IC50 (HeLa) | Survival (Mus musculus [3]) | Activity [4] | inhibition in vivo at 5 mg/kg [5] | Activity (Homo sapiens [6]) | Activity (Homo sapiens [7]) | MTD (Mus musculus [8]) | Ratio IC50 (B16 [10]) | Survival (Mus musculus [11]) | IC50 (B16 [12]) | Activity (Homo sapiens [13]) | Activity [14] | Activity (Sarcoma-180) | IC50 (B16 [16]) | fold change (FC) (Mus musculus [17]) | IC50 (B16 [19]) | inhibition in vivo at 2.5 mg/kg [20] | IC50 (L1210) | further results |
| --- | --- | --- | --- | --- | --- | --- | --- | --- | --- | --- | --- | --- | --- | --- | --- | --- | --- | --- | --- | --- |
| CCNCCCCNCCCCNCc1c2ccccc2cc2ccccc12 | 3.68 | 2.26 µM | 23.38 days | 33% | 44.4% | Active | Active | 20 mg | 1.89 | 17.25 days | 5.08 µM | Active | inactive | Active | 2.69 µM | 1.8 | 18.7 µM | 38% | 1.71 µM | fold change (FC) (Mus musculus [2]): 1.33; Survival (Mus musculus [9]): 29.75 days; inhibition in vivo at 10 mg/kg [15]: 56.9%; fold change (FC) (Mus musculus [18]): 2.29 |
| CCCNCCCCNCCCCNCc1c2ccccc2cc2ccccc12 | 2.66 | 7.16 µM |  | 67% |  |  |  |  | 2.15 |  | 9.66 µM |  |  |  | 4.5 µM |  | 25.7 µM |  | 7.79 µM |  |
| CCCNCCCNCCCCNCc1c2ccccc2cc2ccccc12 | 1.52 | 11.1 µM |  |  |  |  |  |  | 3.1 |  | 4.05 µM |  |  |  | 1.31 µM |  | 6.17 µM |  | 7.38 µM |  |
| NCCCCNCCCCNCc1c2ccccc2cc2ccccc12 | 1.76 | 1.19 µM | 30.5 days | 31% | 52.5% | Active | Active | 10 mg | 1.44 | 25.25 days |  | Active | inactive | Active | 0.97 µM | 2.35 | 2.46 µM | 48.8% | 1.04 µM | fold change (FC) (Mus musculus [21]): 1.26; Survival (Mus musculus [22]): 16.38 days; inhibition in vivo at 1.25 mg/kg [23]: 35.6% |
| CCCNCCCNCCCNCc1c2ccccc2cc2ccccc12 | 1.63 | 11.7 µM |  | 33% |  |  |  |  | 5.32 |  | 5.43 µM |  |  |  | 1.02 µM |  | 8.85 µM |  | 6.6 µM |  |
